Test results as given in ChEMBL document CHEMBL3352013, “The design and synthesis of potent and selective inhibitors of Trypanosoma brucei glycogen synthase kinase 3 for the treatment of human african trypanosomiasis” (J Med Chem, 2014).

Key:
[1] = Inhibition of Trypanosoma brucei GSK3 using biotinylated GSP2 substrate by flashplate assay
Outline: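 Radiometric Flashplate assay: 2.5 nM TbGSK3 short, 1 μM biotinylated GSP2, 1 μM ATP plus [γ-33P]-ATP. 10-point titration 30 μM to 0.3 nM final, 1% DMSO. IC50 averaged over two or more experiments; standard GW8510 used for reproducibility (MSR).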

[2] = Selectivity ratio, ratio of IC50 for human CDK2/cyclin A to IC50 for Trypanosoma brucei GSK3
[3] = tested on: MRC5; experiment: Cytotoxicity against human MRC5 cells assessed as growth inhibition after 72 hrs; format: cell-based; conditions: MRC5, 72 h
Outline: (§1)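 Resazurin viability assay: 2 × 10³ cells/well (MRC5 in MEM + 10% FBS; bloodstream-form T. b. brucei in appropriate medium), compounds 50 μM to 0.5 nM, 37 °C, 5% CO₂ for 69 h, then resazurin 50 μM final for further 4 h; fluorescence read. Concentration giving 50% growth inhibition over 72 h; average of two or more experiments.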

[4] = biological target: Glycogen synthase kinase-3 (Homo sapiens, UniProt P49840+P49841); experiment: Inhibition of human GSK3 using biotinylated GSP2 substrate by flashplate assay; format: protein assay
[5] = tested on: Trypanosoma brucei brucei; experiment: Trypanocidal activity against bloodstream stage of Trypanosoma brucei brucei assessed as inhibition of proliferation after 72 hrs; format: functional, organism-based; outline: as §1
[6] = biological target: CDK2/Cyclin A2 (Homo sapiens, UniProt P24941); experiment: Inhibition of human CDK2/cyclin A using Biotin-C6-PKTPKKAKKL substrate; format: protein-complex assay
[7] = Selectivity ratio, ratio of IC50 for human GSK3 to IC50 Trypanosoma brucei GSK3

| Structure (SMILES) | Ratio IC50 [2] | IC50 [4] [nM] | IC50 [6] [nM] | Ratio IC50 [7] | IC50 [1] [nM] | EC50 [3] [µM] | EC50 [5] [nM] |
| --- | --- | --- | --- | --- | --- | --- | --- |
| CO[C@H]1CC[C@H](NC(=O)c2n[nH]cc2NC(=O)c2cc3ccccn3n2)CC1 | 0.67 | < 5 | 42 |  | 63 | 1 | 1900 |
| CO[C@H]1CC[C@H](NC(=O)c2n[nH]cc2NC(=O)c2cc(Cl)cc(Cl)c2)CC1 | 11 | < 5 | 630 |  | 57 | 13 | 9600 |
| CO[C@H]1CC[C@H](NC(=O)c2n[nH]cc2NC(=O)c2ccc(N3CCN(C)CC3)cc2)CC1 | 14 | < 5 | 1000 |  | 70 | 20 | 2000 |
| CO[C@H]1CC[C@H](NC(=O)c2n[nH]cc2NC(=O)c2ccccc2Nc2ccccc2)CC1 |  | 20 |  | 1.8 | 11 | 35 | 4400 |
| CO[C@H]1CC[C@H](NC(=O)c2n[nH]cc2NC(=O)c2ccc(N3CCCC3)cc2)CC1 | 6.8 | < 5 | 130 |  | 19 | > 50 | 2700 |
| CO[C@H]1CC[C@H](NC(=O)c2n[nH]cc2NC(=O)c2ccc(OC(F)F)cc2)CC1 | 17 | < 5 | 270 |  | 16 | 2.5 | 1100 |
| COc1cccc(OC)c1C(=O)Nc1c[nH]nc1C(=O)NCC1CCCCC1 |  |  |  |  | 1 | > 50 | 7700 |
| CO[C@H]1CC[C@H](NC(=O)c2n[nH]cc2NC(=O)c2cnc3ccccn23)CC1 | 1.6 | < 5 | 150 |  | 94 | 5.9 | 2600 |

Second part, led by results:

| Ratio IC50 [2] | IC50 [4] [nM] | IC50 [6] [nM] | Ratio IC50 [7] | Structure (SMILES) | IC50 [1] [nM] | EC50 [3] [µM] | EC50 [5] [nM] |
| --- | --- | --- | --- | --- | --- | --- | --- |
| 4800 | 100 | 4800 |  | CCCCCNC(=O)c1n[nH]cc1NC(=O)c1c(OC)cccc1OC | 1 | > 50 | 7300 |
|  | < 5 |  |  | CO[C@H]1CC[C@H](NC(=O)c2n[nH]cc2NC(=O)c2cc3ccccc3o2)CC1 | 13 | 0.8 | 1200 |
| > 10000 |  | > 10000 |  | COc1cccc(OC)c1C(=O)Nc1c[nH]nc1C(=O)NCCCOC(C)C | 1 | > 50 | 6600 |
| 3.5 | < 5 | 83 |  | CO[C@H]1CC[C@H](NC(=O)c2n[nH]cc2NC(=O)c2cc(F)cc(F)c2)CC1 | 24 | 0.6 | 2600 |
| 25 | < 13 | 100 |  | COc1ccccc1C(=O)Nc1c[nH]nc1C(=O)N[C@H]1CC[C@H](OC)CC1 | 4 | 1.5 | 900 |
| 4800 |  | > 4800 |  | COc1cccc(OC)c1C(=O)Nc1c[nH]nc1C(=O)NC1CCC(C)CC1 (mixture of isomers) | 1 | 45 | 6700 |
| 5.6 | < 13 | 100 |  | CO[C@H]1CC[C@H](NC(=O)c2n[nH]cc2NC(=O)c2ccccc2C(F)(F)F)CC1 | 18 | 3.3 | 2300 |
|  | > 10000 | > 10000 |  | COc1cccc(OC)c1C(=O)Nc1c[nH]nc1C(=O)O | > 50000 | > 50 | > 50000 |
| > 560 |  | > 10000 |  | COc1cccc(OC)c1C(=O)Nc1c[nH]nc1C(=O)NC1CC2CCC1C2 (stereo not drawn) | 18 | > 50 | 16000 |
| 4.2 | < 5 | 220 |  | CO[C@H]1CC[C@H](NC(=O)c2n[nH]cc2NC(=O)c2ccc(F)cc2F)CC1 | 53 | 11 | 3800 |
